{
  "source": "ChEMBL document CHEMBL2146382",
  "about": "“Cytotoxic and antineoplastic activity of timosaponin A-III for human colon cancer cells” (J Nat Prod, 2011)",
  "key": {"HCT-15 [1]": {"tested_on": "HCT-15", "assay": "Cell cycle arrest in human HCT15 cells assessed as accumulation at sub-G1 phase at 20 uM after 24 hrs using propidium-iodide staining by flow-cytometry (reference value: 6.5 %)", "format": "functional"}, "HCT-15 [2]": {"tested_on": "HCT-15", "assay": "Cell cycle arrest in human HCT15 cells assessed as accumulation at S phase at 20 uM after 24 hrs using propidium-iodide staining by flow-cytometry (reference value: 34.1 %)", "format": "functional"}, "HCT-15 [3]": {"tested_on": "HCT-15", "assay": "Antineoplastic activity against human HCT15 cells xenografted nude in BALB/c mouse assessed as inhibition of rate of tumor size at 2 mg/kg, ip 3 times a week for 4 weeks relative to control", "format": "functional", "settings": "HCT-15, ip, 672 h, route intraperitoneal", "in_short": "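HCT-15 cells (2 × 10^6 in 200 μL medium) implanted subcutaneously in flanks of BALB/c-nu (nu/nu) mice; dosing began at ca. 80 mm3 tumours; groups of five, randomized. 2 or 5 mg/kg given ip three times weekly in ethanol–cremophor–H2O (0.5:0.5:99), vehicle controls; caliper volume (3.14·L·W·H/6) three times weekly for 30 days; Ki-67 immunohistochemistry on tumour sections (1:250, 4 °C overnight, DAB, hematoxylin counterstain).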"}, "HCT-15 [4]": {"tested_on": "HCT-15", "assay": "Cell cycle arrest at G0/G1 phase in human HCT15 cells assessed as decrease in CDK4 expression at 5 to 20 uM after 12 to 24 hrs by Western blot analysis", "format": "functional, cell-based", "in_short": "(§1)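 HCT-15 cells in RPMI/10% FBS exposed to test compound at various concentrations; lysates quantified by BCA, 30–50 μg protein run on 10% SDS-PAGE, transferred to PVDF, blocked 1 h in 5% milk/PBST, primary antibodies overnight at 4 °C, HRP anti-mouse IgG 1:1500 for 3 h at room temperature, ECL detection.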"}, "HCT-15 [5]": {"tested_on": "HCT-15", "assay": "Cell cycle arrest at […] phase in human HCT15 cells assessed as cyclin A down regulation at 5 to 20 uM after 12 to 24 hrs by Western blot analysis", "format": "functional, cell-based", "in_short": "as §1"}, "HCT-15 [6]": {"tested_on": "HCT-15", "assay": "Cell cycle arrest at […] phase in human HCT15 cells assessed as CDK4 down regulation at 5 to 20 uM after 12 to 24 hrs by Western blot analysis", "format": "functional, cell-based", "in_short": "as §1"}, "HCT-15 [7]": {"tested_on": "HCT-15", "assay": "Induction of apoptosis in human HCT15 cells assessed as increase in caspase-8 expression after 12 to 24 hrs by Western blot analysis", "format": "functional, cell-based", "in_short": "as §1"}, "HCT-15 [8]": {"tested_on": "HCT-15", "assay": "Induction of apoptosis in human HCT15 cells assessed as increase in caspase-9 expression at 5 to 20 uM by Western blot analysis", "format": "functional, cell-based", "in_short": "(§2)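 HCT-15 cells (RPMI, 10% heat-inactivated FBS, antibiotics-antimycotics, 37 C, 5% CO2) exposed to compound. Cells lysed, protein measured by BCA, 30-50 μg per lane resolved on 10% SDS-PAGE and electroblotted to PVDF. Membranes blocked 1 h in 5% nonfat milk/PBST, probed with primary antibodies overnight at 4 C, then HRP anti-mouse IgG 1:1500 for 3 h at room temperature. Detection by ECL; β-actin antibody available.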"}, "HCT-15 [9]": {"tested_on": "HCT-15", "assay": "Induction of apoptosis in human HCT15 cells assessed as increase in caspase-9 expression after 12 to 24 hrs by Western blot analysis", "format": "functional, cell-based", "in_short": "as §2"}, "HCT-15 [10]": {"tested_on": "HCT-15", "assay": "Induction of apoptosis in human HCT15 cells assessed as increase in caspase-3 expression after 12 to 24 hrs by Western blot analysis", "format": "functional, cell-based", "in_short": "as §1"}, "HCT-15 [11]": {"tested_on": "HCT-15", "assay": "Induction of apoptosis in human HCT15 cells assessed as suppression of Bcl2 expression at 5 to 20 uM after 24 hrs by Western blot analysis", "format": "functional, cell-based", "in_short": "as §2"}, "HCT-15 [12]": {"tested_on": "HCT-15", "assay": "Induction of apoptosis in human HCT15 cells assessed as suppression of Bcl-xL expression at 5 to 20 uM after 24 hrs by Western blot analysis", "format": "functional, cell-based", "in_short": "as §2"}, "[13]": {"assay": "Growth inhibition of human […] cells", "format": "cell-based", "in_short": "(§3)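 SRB assay: cells at 5 × 10^4 cells/mL were exposed to a concentration series for 3 days, fixed with 10% TCA and stained with sulforhodamine B. Survival was expressed as % of solvent-treated control and IC50 taken by nonlinear regression of % survival versus concentration. Media held 10% heat-inactivated FBS plus antibiotics: RPMI (HCT-15, HCT 116, HT-29), RPMI with 25 mM HEPES (SW480, SW620), DMEM (MRC-5, Hs68). Cultures were kept at 37 C, 5% CO2.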"}, "Hs68": {"tested_on": "Hs68", "assay": "Growth inhibition of human HS68 cells", "format": "cell-based", "in_short": "as §3"}, "HCT-15 [14]": {"tested_on": "HCT-15", "assay": "Cell cycle arrest in human HCT15 cells assessed as increase in cyclin E expression at 5 to 20 uM after 12 to 24 hrs by Western blot analysis", "format": "functional, cell-based", "in_short": "as §1"}, "HCT-15 [15]": {"tested_on": "HCT-15", "assay": "Cell cycle arrest in human HCT15 cells up to 10 uM after 12 hrs by propidium-iodide staining by flow-cytometry", "format": "functional, cell-based"}, "HCT-15 [16]": {"tested_on": "HCT-15", "assay": "Cell cycle arrest in human HCT15 cells assessed as accumulation at sub-G1 phase at 5 uM after 12 hrs using propidium-iodide staining by flow-cytometry (reference value: 5.2 %)", "format": "functional"}, "HCT-15 [17]": {"tested_on": "HCT-15", "assay": "Cell cycle arrest in human HCT15 cells assessed as accumulation at G0/G1 phase at 5 uM after 12 hrs using propidium-iodide staining by flow-cytometry (reference value: 44.4 %)", "format": "functional"}, "HCT-15 [18]": {"tested_on": "HCT-15", "assay": "Cell cycle arrest in human HCT15 cells assessed as accumulation at sub-G1 phase at 10 uM after 12 hrs using propidium-iodide staining by flow-cytometry (reference value: 5.2 %)", "format": "functional"}, "HCT-15 [19]": {"tested_on": "HCT-15", "assay": "Cell cycle arrest in human HCT15 cells assessed as accumulation at G0/G1 phase at 10 uM after 12 hrs using propidium-iodide staining by flow-cytometry (reference value: 44.4 %)", "format": "functional"}, "HCT-15 [20]": {"tested_on": "HCT-15", "assay": "Cell cycle arrest in human HCT15 cells assessed as accumulation at G2/M phase at 10 uM after 12 hrs using propidium-iodide staining by flow-cytometry (reference value: 15.7 %)", "format": "functional"}, "HCT-15 [21]": {"tested_on": "HCT-15", "assay": "Cell cycle arrest in human HCT15 cells assessed as accumulation at G0/G1 phase at 20 uM after 12 hrs using propidium-iodide staining by flow-cytometry (reference value: 44.4 %)", "format": "functional"}, "HCT-15 [22]": {"tested_on": "HCT-15", "assay": "Cell cycle arrest in human HCT15 cells assessed as accumulation at G2/M phase at 20 uM after 12 hrs using propidium-iodide staining by flow-cytometry (reference value: 15.7 %)", "format": "functional"}, "HCT-15 [23]": {"tested_on": "HCT-15", "assay": "Cell cycle arrest in human HCT15 cells assessed as accumulation at sub-G1 phase at 5 uM after 24 hrs using propidium-iodide staining by flow-cytometry (reference value: 6.5 %)", "format": "functional"}, "HCT-15 [24]": {"tested_on": "HCT-15", "assay": "Cell cycle arrest in human HCT15 cells assessed as accumulation at S phase at 5 uM after 24 hrs using propidium-iodide staining by flow-cytometry (reference value: 34.1 %)", "format": "functional"}, "HCT-15 [25]": {"tested_on": "HCT-15", "assay": "Cell cycle arrest in human HCT15 cells assessed as accumulation at sub-G1 phase at 10 uM after 24 hrs using propidium-iodide staining by flow-cytometry (reference value: 6.5 %)", "format": "functional"}, "HCT-15 [26]": {"tested_on": "HCT-15", "assay": "Cell cycle arrest in human HCT15 cells assessed as accumulation at G0/G1 phase at 10 uM after 24 hrs using propidium-iodide staining by flow-cytometry (reference value: 37.0 %)", "format": "functional"}, "HCT-15 [27]": {"tested_on": "HCT-15", "assay": "Cell cycle arrest in human HCT15 cells assessed as accumulation at G2/M phase at 10 uM after 24 hrs using propidium-iodide staining by flow-cytometry (reference value: 22.4 %)", "format": "functional"}},
  "note": "The source made the active and inactive calls. The calls are words filed in the database; no cut-off is given here.",
  "data": [
    {"smiles": "C[C@H]1CC[C@@]2(OC1)O[C@H]1C[C@H]3[C@@H]4CC[C@@H]5C[C@@H](O[C@@H]6O[C@H](CO)[C@H](O)[C@H](O)[C@H]6O[C@@H]6O[C@H](CO)[C@@H](O)[C@H](O)[C@H]6O)CC[C@]5(C)[C@H]4CC[C@]3(C)[C@H]1[C@@H]2C", "note": "[TIMOSAPONIN AIII]", "values": [
      {"measurement": "Activity", "setting": "HCT-15 [1]", "result": 39.7, "unit": "%"},
      {"measurement": "Activity", "setting": "HCT-15 [2]", "result": 17, "unit": "%"},
      {"measurement": "inhibition in vivo at 2 mg/kg", "setting": "HCT-15 [3]", "result": 8.3, "unit": "%"},
      {"measurement": "Activity", "setting": "HCT-15 [4]", "result": "Active"},
      {"measurement": "Activity", "setting": "HCT-15 [5]", "result": "Active"},
      {"measurement": "Activity", "setting": "HCT-15 [6]", "result": "Active"},
      {"measurement": "Activity", "setting": "HCT-15 [7]", "result": "Active"},
      {"measurement": "Activity", "setting": "HCT-15 [8]", "result": "Active"},
      {"measurement": "Activity", "setting": "HCT-15 [9]", "result": "Active"},
      {"measurement": "Activity", "setting": "HCT-15 [10]", "result": "Active"},
      {"measurement": "Activity", "setting": "HCT-15 [11]", "result": "Active"},
      {"measurement": "Activity", "setting": "HCT-15 [12]", "result": "Active"},
      {"measurement": "IC50", "setting": "[13]", "result": "> 50", "unit": "µM"},
      {"measurement": "IC50", "setting": "Hs68", "result": "> 50", "unit": "µM"},
      {"measurement": "Activity", "setting": "HCT-15 [14]", "result": "Active"},
      {"measurement": "Activity", "setting": "HCT-15 [15]", "result": "Active"},
      {"measurement": "Activity", "setting": "HCT-15 [16]", "result": 4.8, "unit": "%"},
      {"measurement": "Activity", "setting": "HCT-15 [17]", "result": 52.2, "unit": "%"},
      {"measurement": "Activity", "setting": "HCT-15 [18]", "result": 14.2, "unit": "%"},
      {"measurement": "Activity", "setting": "HCT-15 [19]", "result": 43.2, "unit": "%"},
      {"measurement": "Activity", "setting": "HCT-15 [20]", "result": 24.2, "unit": "%"},
      {"measurement": "Activity", "setting": "HCT-15 [21]", "result": 12.2, "unit": "%"},
      {"measurement": "Activity", "setting": "HCT-15 [22]", "result": 41.8, "unit": "%"},
      {"measurement": "Activity", "setting": "HCT-15 [23]", "result": 7.2, "unit": "%"},
      {"measurement": "Activity", "setting": "HCT-15 [24]", "result": 37, "unit": "%"},
      {"measurement": "Activity", "setting": "HCT-15 [25]", "result": 6.4, "unit": "%"},
      {"measurement": "Activity", "setting": "HCT-15 [26]", "result": 47.9, "unit": "%"},
      {"measurement": "Activity", "setting": "HCT-15 [27]", "result": 30.4, "unit": "%"}
    ]}
  ]
}
